Consider 2 compounds from ChEMBL document CHEMBL4118097, “Selective Inhibitors of Dual Leucine Zipper Kinase (DLK, MAP3K12) with Activity in a Model of Alzheimer's Disease” (J Med Chem, 2017).

Assay [1] concerns the target T1, Mitogen-activated protein kinase kinase kinase 12 (Homo sapiens, UniProt Q12852).
T1 sequence (Q12852 whole entry): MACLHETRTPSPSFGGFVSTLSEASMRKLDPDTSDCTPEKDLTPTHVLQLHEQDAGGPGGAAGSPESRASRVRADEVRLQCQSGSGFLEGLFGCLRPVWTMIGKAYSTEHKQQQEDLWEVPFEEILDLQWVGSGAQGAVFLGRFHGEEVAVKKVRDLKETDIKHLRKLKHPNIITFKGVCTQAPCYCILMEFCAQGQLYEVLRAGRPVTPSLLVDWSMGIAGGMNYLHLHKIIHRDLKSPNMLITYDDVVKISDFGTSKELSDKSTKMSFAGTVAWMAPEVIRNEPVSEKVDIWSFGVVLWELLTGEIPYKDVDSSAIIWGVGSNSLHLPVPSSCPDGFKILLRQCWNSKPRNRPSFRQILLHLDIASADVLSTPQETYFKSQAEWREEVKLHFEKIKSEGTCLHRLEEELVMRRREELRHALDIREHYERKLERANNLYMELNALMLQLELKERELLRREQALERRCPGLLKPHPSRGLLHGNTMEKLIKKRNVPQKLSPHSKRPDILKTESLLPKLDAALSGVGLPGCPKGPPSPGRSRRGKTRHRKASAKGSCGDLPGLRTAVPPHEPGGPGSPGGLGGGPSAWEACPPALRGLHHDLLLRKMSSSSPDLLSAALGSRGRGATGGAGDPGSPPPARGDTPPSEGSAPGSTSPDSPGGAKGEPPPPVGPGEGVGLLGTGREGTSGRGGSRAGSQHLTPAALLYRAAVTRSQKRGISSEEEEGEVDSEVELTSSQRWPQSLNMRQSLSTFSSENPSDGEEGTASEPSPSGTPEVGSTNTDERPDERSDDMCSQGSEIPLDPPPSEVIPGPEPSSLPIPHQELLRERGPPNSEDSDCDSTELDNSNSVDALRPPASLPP
As to the kind of experiment: Binding affinity to full length wild type human DLK (M1 to P859 residues) expressed in mammalian cells by KINOMEscan assay. In kind it is cell-based. In a few lines: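 Binding measured in an outsourced KINOMEscan profiling service, run alongside the homologous kinase LZK; the value is reported as a dissociation constant (Kd).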

Assay [2] addresses Dual specificity protein kinase CLK2 (Homo sapiens) (UniProt P49760). As to the kind of experiment: Inhibition of recombinant GST-tagged human CLK2 catalytic domain(137 to 498 residues)expressed in baculovirus expression system at 1 uM by FRET assay relative to control.
Assay [3] concerns the target Aurora kinase B (Homo sapiens) (UniProt Q96GD4). As to the kind of experiment: Inhibition of recombinant full length His-tagged human Aurora B expressed in baculovirus expression system at 1 uM by FRET assay relative to control.
Assay [4] concerns the target Tyrosine-protein kinase ABL1 (Homo sapiens) (UniProt P00519). The assay is described as follows: Inhibition of recombinant GST/His-tagged human Abl (118 to 535 residues) at 1 uM by FRET assay relative to control. In a few lines: (§1)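 Single-point screen at 1 μM compound in a 220-kinase panel run by Life Technologies (SelectScreen). Z′-LYTE format: phosphorylation of a labeled peptide substrate read by FRET. Values are reported as percent inhibition.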

Assay [5] concerns the target Tyrosine-protein kinase JAK3 (Homo sapiens) (UniProt P52333). As to the kind of experiment: Inhibition of recombinant GST-tagged human JAK3 catalytic domain (781 to 1124 residues) expressed in baculovirus expression system at 1 uM by FRET relative to control. In short, it runs like this:
as §1

The target in assay [6] is Tyrosine-protein kinase JAK2 (Homo sapiens) (UniProt O60674). As to the kind of experiment: Inhibition of recombinant GST-tagged human JAK2 catalytic domain (809 to 1153 residues) expressed in baculovirus expression system at 1 uM by FRET relative to control. In short, it runs like this: as §1
Assay [7] deals with Tyrosine-protein kinase JAK1 (Homo sapiens) (UniProt P23458). As to the kind of experiment: Inhibition of recombinant GST-tagged human JAK1 catalytic domain (866 to 1154 residues) expressed in baculovirus expression system at 1 uM by FRET relative to control. In a few lines: as §1
Assay [8] concerns the target Mitogen-activated protein kinase 1 (Homo sapiens) (UniProt P28482). As to the kind of experiment: Inhibition of recombinant GST-tagged human ERK2 expressed in Escherichia coli at 1 uM by FRET assay relative to control. In short, it runs like this:
as §1

The target in assay [9] is Protein kinase C beta type (Homo sapiens) (UniProt P05771). As to the kind of experiment: Inhibition of PKCbeta1 (unknown origin) at 1 uM by FRET assay relative to control.
Assay [10] concerns the target Phosphorylase b kinase gamma catalytic chain, liver/testis isoform (Homo sapiens) (UniProt P15735). The assay is described as follows: Inhibition of recombinant full length GST-tagged human PHKgamma2 expressed in baculovirus expression system at 1 uM by FRET assay relative to control. In short, it runs like this: (§2)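 Single-concentration screen at 1 μM in Life Technologies SelectScreen, across a 220-kinase panel. Z′-LYTE format measures phosphorylation of a labeled peptide by FRET. Results are reported as percent inhibition.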

Assay [11] has as its target Ribosomal protein S6 kinase (Homo sapiens) (UniProt P51812+Q9UBS0+O75676+Q15349+O75582+P23443+Q9UK32+Q15418). The assay is described as follows: Inhibition of recombinant GST-tagged human p70S6K catalytic domain expressed in baculovirus expression system at 1 uM by FRET assay relative to control. In a few lines:
as §1

For assay [12], the target named is Serine/threonine-protein kinase WNK2 (Homo sapiens) (UniProt Q9Y3S1). The assay is described as follows: Inhibition of recombinant GST-tagged human WNK2 expressed in baculovirus expression system at 1 uM by FRET assay relative to control. In a few lines: as §1
Assay [13] concerns the target Ribosomal protein S6 kinase alpha-1 (Homo sapiens) (UniProt Q15418). The assay is described as follows: Inhibition of recombinant full length His-tagged human RSK1 expressed in baculovirus expression system at 1 uM by FRET assay relative to control.
Assay [14] addresses Tyrosine-protein kinase receptor TYRO3 (Homo sapiens) (UniProt Q06418). As to the kind of experiment: Inhibition of recombinant full length GST-tagged human Rse cytoplasmic domain (451 to 890 residues) expressed in baculovirus expression system at 1 uM by FRET assay relative to control. In short, it runs like this: as §2
Assay [15] has as its target Rho-associated protein kinase 2 (Homo sapiens) (UniProt O75116). As to the kind of experiment: Inhibition of recombinant N-terminal GST-tagged human ROCK2 catalytic domain (1 to 552 residues) expressed in baculovirus expression system at 1 uM by FRET assay relative to control. In a few lines: as §2
The target in assay [16] is Serine/threonine-protein kinase PLK1 (Homo sapiens) (UniProt P53350). As to the kind of experiment: Inhibition of full length recombinant His-tagged human PLK1 expressed in baculovirus expression system at 1 uM by FRET assay relative to control.
Assay [17] has as its target Nicotinic acetylcholine receptor alpha-1/beta-1/delta/epsilon (Homo sapiens) (UniProt P02708+P11230+Q07001+Q04844). The assay is described as follows: Binding affinity to (alpha1)2beta1deltaepsilon nAChR (unknown origin) receptor at 10 uM relative to control. In kind it is protein-complex assay. In a few lines: (§3)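 Broad radioligand-binding and enzyme screening panel covering 42 targets (biogenic amine and neuropeptide receptors, ion channels, neurotransmitter transporters, acetylcholinesterase). Single test concentration of 10 μM. Results expressed as binding relative to control, with a hit defined as >50% of control.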

The target of assay [18] is Sodium-dependent noradrenaline transporter (Homo sapiens) (UniProt P23975). As to the kind of experiment: Binding affinity to recombinant human norepinephrine transporter at 10 uM relative to control. In a few lines:
as §3

Each structure is given as a SMILES string.

Protein kinase C beta type (Homo sapiens), sequence (P05771 2-671 limits assumed): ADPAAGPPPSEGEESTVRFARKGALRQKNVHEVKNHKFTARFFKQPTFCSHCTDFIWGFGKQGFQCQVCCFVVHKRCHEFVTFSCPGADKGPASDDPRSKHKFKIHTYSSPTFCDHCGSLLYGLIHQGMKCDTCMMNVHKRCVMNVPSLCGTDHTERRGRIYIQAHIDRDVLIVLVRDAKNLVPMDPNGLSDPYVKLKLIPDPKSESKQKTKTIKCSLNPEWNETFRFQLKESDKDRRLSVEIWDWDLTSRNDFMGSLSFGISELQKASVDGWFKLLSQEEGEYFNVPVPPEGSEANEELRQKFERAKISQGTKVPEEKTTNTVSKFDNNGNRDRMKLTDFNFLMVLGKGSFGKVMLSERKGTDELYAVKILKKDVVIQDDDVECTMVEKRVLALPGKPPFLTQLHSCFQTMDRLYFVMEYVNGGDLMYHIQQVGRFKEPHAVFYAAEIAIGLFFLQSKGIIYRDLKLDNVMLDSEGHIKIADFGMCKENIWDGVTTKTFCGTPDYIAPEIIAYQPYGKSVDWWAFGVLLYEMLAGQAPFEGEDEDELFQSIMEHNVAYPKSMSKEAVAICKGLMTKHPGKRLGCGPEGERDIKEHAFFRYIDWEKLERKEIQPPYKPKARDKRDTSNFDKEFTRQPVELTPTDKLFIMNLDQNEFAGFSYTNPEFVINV
Tyrosine-protein kinase JAK2 (Homo sapiens), sequence (O60674 whole entry, the tested form may be a part): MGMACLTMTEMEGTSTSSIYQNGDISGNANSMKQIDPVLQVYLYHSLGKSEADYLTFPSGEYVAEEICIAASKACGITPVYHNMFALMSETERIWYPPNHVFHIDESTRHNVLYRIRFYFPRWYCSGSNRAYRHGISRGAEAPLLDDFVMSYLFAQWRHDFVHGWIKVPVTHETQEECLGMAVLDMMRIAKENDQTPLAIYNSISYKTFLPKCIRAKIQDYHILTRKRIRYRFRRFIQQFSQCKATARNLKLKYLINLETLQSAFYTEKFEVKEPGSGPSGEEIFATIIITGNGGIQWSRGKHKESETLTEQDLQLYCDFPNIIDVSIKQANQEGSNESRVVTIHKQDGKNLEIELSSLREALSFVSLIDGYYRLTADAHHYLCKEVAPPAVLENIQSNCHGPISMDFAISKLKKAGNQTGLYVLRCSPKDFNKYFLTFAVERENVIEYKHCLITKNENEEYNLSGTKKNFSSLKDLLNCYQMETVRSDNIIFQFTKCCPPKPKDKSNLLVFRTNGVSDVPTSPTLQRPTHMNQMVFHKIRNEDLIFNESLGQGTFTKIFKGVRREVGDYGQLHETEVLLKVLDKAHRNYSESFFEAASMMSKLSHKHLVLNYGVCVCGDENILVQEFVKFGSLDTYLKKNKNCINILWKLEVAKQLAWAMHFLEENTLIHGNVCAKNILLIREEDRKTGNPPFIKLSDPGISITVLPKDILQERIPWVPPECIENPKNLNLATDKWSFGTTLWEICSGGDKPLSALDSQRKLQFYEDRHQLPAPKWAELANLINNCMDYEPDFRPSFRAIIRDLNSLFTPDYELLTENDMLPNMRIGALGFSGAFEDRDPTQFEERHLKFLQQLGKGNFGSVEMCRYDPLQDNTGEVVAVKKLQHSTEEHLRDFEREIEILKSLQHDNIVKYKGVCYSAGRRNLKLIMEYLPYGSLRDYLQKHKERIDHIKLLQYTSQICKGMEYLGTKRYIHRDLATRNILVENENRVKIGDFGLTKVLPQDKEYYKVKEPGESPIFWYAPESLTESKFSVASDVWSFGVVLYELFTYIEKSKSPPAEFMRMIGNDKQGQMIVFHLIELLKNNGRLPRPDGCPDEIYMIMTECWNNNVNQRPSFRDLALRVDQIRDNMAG
Tyrosine-protein kinase receptor TYRO3 (Homo sapiens), sequence (Q06418 whole entry, the tested form may be a part): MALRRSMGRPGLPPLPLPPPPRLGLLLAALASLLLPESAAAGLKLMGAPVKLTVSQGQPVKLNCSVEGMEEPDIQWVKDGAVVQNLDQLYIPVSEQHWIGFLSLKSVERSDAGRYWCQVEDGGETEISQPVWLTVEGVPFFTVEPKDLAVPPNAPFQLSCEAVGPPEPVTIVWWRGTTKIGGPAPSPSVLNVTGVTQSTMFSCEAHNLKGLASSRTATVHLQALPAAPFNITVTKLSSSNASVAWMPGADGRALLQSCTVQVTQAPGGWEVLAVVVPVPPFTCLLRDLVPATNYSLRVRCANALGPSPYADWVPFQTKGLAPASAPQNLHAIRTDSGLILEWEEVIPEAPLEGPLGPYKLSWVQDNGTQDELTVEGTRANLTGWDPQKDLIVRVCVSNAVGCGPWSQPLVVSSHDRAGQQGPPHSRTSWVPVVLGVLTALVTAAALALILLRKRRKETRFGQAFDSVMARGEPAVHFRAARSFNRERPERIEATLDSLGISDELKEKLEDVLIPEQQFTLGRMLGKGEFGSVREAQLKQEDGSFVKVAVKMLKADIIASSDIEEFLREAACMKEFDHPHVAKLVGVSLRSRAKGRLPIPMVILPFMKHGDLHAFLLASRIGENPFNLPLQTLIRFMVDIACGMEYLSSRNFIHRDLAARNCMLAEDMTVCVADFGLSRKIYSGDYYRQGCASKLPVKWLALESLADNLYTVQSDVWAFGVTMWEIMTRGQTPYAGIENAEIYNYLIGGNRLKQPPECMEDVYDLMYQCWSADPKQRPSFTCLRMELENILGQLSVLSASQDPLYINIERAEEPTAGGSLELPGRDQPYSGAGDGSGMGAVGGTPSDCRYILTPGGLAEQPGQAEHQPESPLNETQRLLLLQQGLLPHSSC
Rho-associated protein kinase 2 (Homo sapiens), sequence (O75116 whole entry, looked up, the tested form may be a part): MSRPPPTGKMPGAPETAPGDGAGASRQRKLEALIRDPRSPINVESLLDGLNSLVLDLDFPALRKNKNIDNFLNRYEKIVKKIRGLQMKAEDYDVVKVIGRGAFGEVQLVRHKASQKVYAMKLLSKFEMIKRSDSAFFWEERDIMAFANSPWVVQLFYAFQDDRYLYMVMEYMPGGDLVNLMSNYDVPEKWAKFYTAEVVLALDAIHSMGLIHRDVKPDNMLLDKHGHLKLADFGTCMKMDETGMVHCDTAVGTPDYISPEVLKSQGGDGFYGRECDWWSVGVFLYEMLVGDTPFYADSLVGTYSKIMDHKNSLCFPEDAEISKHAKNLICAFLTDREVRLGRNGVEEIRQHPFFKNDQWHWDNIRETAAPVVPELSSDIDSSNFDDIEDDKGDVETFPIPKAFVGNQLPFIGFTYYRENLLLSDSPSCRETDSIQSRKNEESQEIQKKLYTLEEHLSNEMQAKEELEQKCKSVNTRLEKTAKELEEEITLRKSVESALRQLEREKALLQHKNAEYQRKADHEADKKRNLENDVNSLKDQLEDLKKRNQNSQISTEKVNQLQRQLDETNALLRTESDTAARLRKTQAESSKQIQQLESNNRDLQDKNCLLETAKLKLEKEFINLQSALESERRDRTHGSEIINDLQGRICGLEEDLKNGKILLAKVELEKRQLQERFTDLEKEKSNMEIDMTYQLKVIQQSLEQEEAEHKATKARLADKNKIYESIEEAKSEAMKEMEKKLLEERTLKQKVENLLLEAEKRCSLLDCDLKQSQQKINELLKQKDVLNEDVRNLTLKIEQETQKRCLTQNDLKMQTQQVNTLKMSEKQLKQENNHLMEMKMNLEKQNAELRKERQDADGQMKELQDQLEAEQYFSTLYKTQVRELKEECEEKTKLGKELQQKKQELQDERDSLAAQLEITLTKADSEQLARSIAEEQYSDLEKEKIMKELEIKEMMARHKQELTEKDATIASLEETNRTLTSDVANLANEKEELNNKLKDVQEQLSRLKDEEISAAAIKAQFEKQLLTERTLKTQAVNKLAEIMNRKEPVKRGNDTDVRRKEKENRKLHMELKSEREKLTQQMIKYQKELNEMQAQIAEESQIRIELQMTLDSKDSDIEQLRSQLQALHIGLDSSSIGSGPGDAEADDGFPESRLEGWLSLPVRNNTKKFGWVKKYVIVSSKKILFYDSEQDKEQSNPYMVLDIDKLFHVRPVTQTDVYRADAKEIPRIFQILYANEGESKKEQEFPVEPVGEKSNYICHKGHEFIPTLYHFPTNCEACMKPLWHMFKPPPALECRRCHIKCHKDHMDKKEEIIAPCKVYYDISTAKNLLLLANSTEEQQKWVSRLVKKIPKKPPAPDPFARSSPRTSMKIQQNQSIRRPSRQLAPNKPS
Aurora kinase B (Homo sapiens), sequence (Q96GD4 whole entry, the tested form may be a part): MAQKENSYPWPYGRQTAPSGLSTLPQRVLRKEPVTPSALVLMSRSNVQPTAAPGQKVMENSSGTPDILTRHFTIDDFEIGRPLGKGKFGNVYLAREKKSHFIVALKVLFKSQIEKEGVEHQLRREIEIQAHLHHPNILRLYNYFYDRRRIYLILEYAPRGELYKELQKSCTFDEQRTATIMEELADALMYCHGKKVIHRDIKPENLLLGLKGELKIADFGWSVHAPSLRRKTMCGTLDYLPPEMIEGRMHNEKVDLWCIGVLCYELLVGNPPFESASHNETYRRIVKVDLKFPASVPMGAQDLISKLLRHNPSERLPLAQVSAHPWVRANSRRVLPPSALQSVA
Phosphorylase b kinase gamma catalytic chain, liver/testis isoform (Homo sapiens), sequence (P15735 whole entry, canonical isoform): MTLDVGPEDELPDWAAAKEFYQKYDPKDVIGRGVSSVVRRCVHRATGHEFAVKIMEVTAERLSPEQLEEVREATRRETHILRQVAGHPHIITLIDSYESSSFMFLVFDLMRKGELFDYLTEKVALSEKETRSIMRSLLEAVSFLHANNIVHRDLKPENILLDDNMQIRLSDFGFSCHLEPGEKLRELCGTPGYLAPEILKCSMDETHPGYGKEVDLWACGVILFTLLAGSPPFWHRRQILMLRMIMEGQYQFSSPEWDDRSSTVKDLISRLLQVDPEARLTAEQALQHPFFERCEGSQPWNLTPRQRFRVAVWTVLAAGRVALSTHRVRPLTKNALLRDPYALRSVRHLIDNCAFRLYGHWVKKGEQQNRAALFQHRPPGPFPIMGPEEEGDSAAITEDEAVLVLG

`CC(C)n1nc(-c2cnc(N)c(OC(F)(F)F)c2)cc1[C@H]1[C@@H]2CN(C3COC3)C[C@@H]21` gave a dissociation constant (Kd) in assay [1] of 11 nM. Also, the inhibition in assay [2] was found to be 17.6%; in [3] it was 14.4%; in assay [4] it was 10.9%; in [5], 21.9%; in assay [6] it was 4.6%; in [7], 6.9%. The inhibition in [8] worked out at 5.2%; in assay [9] it was 1.1%; in [10], 1.7%; in assay [11], 4.5%; in assay [12], 1.4%; in assay [13], 5.5%. The inhibition in assay [14] came out at 11.2%; in assay [15], 7.2%; in [16] it was 5%. The Activity in [17] and in assay [18] was over 50% each time.
Compound `Nc1ncc(-c2cc([C@H]3[C@@H]4CN(C5COC5)C[C@@H]43)n(CC3CC3)n2)cc1C(F)(F)F` gave a Kd in assay [1] of 5.1 nM. The inhibition in assay [2] came out at 0.3%; in assay [3], 7.4%; in assay [4], 14.9%; in assay [5] it was 24.6%; in assay [6] it was 20.4%; in [7], 3.9%. Moreover, the inhibition in assay [8] was 6.3%; in [9], -7.3%; in assay [10], 3.8%; in [11] it was 6.9%; in [12], -0.6%; in [13], 2.1%. The inhibition was 11.3% in assay [14], -7.5% in assay [15] and -0.4% in [16]. Besides, the Activity in assay [17] and in assay [18] was over 50% in each case.
